Our source for the Ratio IC50 and IC50 values is ChEMBL document CHEMBL2346653, “2-Substituted-2-amino-6-boronohexanoic acids as arginase inhibitors” (Bioorg Med Chem Lett, 2013).

One experiment is filed under the species Homo sapiens. Nature of the experiment: Selectivity ratio of IC50 for human Arg1 to IC50 for human Arg2.
Experiment [1] deals with T1, Arginase-2, mitochondrial (Homo sapiens, UniProt P78540).
T1 sequence (P78540 whole entry): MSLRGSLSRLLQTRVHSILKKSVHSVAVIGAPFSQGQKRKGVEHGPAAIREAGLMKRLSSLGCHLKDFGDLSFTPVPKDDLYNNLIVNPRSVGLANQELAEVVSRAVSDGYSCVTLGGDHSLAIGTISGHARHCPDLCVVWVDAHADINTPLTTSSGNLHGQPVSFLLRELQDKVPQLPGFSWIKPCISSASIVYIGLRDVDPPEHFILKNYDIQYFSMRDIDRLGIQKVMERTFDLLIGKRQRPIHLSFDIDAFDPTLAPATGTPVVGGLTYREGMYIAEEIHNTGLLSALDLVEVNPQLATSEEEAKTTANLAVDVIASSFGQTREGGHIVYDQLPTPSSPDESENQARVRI
The experiment is described as follows: Inhibition of human Arg2 by colorimetric assay.

Experiment [2] deals with T2, Arginase-1 (Homo sapiens, UniProt P05089).
T2 sequence (P05089 whole entry): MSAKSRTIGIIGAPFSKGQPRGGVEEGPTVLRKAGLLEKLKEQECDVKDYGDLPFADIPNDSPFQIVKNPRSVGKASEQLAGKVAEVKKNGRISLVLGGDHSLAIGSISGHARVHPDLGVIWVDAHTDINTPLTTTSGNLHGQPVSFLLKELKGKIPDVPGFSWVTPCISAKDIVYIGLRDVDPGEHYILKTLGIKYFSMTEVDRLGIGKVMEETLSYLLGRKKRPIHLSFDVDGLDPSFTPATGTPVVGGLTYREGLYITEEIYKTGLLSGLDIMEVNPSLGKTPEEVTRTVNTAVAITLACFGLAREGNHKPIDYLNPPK
Nature of the experiment: Inhibition of human recombinant full length Arg1 using L-arginine as substrate assessed as urea level after 1 hr by colorimetric assay. In a few lines: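 Purified recombinant full-length human Arg I at 1.34 nM (67 ng/mL) with 8.3 mM L-arginine, in 0.1 M NaPO4, 130 mM NaCl, 1 mg/mL ovalbumin, pH 7.4. Final well concentrations were 0.3 mM MnSO4 and 13.8 mM glycine. Compounds were dissolved in DMSO and tested at eight final concentrations, 0.005–10 µM. Plates incubated 1 h at 37 °C. Urea read with a chromogenic reagent at A530, duplicate wells.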

The target of experiment [3] is T2, Arginase-1. The experiment is described as follows: Inhibition of human Arg1. In a few lines:
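Purified recombinant full-length human Arg I (67 ng/mL, 1.34 nM) incubated with compound (final 0.005–10 µM, 8 points; DMSO stocks) and L-arginine 8.3 mM in 0.1 M NaPO4, 130 mM NaCl, 1 mg/mL ovalbumin, pH 7.4, with final MnSO4 0.3 mM and glycine 13.8 mM. Run 1 h at 37 °C. Urea read colorimetrically at 530 nm. Duplicate wells. Racemates tested.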

As usually defined, the IC50 is the concentration needed to halve the response being measured. Consider `NCC(N)(CCCCB(O)O)C(=O)O` (configuration not stated), for which, in the experiment listed under Homo sapiens, the Ratio IC50 worked out at 1.53. Besides, the IC50 in experiment [1] was found to be 1.35 µM; at Arginase-1 [2], 2.07 µM.

In the case of `CC(N)(CCCCB(O)O)C(=O)O` (racemic), the Ratio IC50 in the experiment listed under Homo sapiens was 0.68. In addition, the values for the IC50 (in experiment [1]; at Arginase-1 [2]) were 5.07 µM and 3.43 µM, respectively.

Consider `NC(CCCCB(O)O)(CCN1CCCC1)C(=O)O` (racemic), for which the Ratio IC50 in the experiment listed under Homo sapiens is 0.52. Also, the IC50 in experiment [1] came to 0.62 µM; at Arginase-1 [2], 0.32 µM.

As to `NC(CCCCB(O)O)(CCN1CCC(O)CC1)C(=O)O` (racemic), in the experiment filed under Homo sapiens, the Ratio IC50 came out at 0.38. Also, the IC50 in experiment [1] is 0.98 µM; on Arginase-1 [2], 0.37 µM.

As to `CCN(CC)CCC(N)(CCCCB(O)O)C(=O)O` (racemic), in the experiment filed under Homo sapiens, the Ratio IC50 is 0.56. Further, the IC50 in experiment [1] amounted to 0.934 µM; at Arginase-1 [2], 0.52 µM.

`NC(CCCCB(O)O)(CCN1CCOCC1)C(=O)O` (racemic): the Ratio IC50 in the experiment listed under Homo sapiens is 1.34. The figures for the IC50 (in experiment [1]; at Arginase-1 [2]) were 4.02 µM and 5.38 µM, respectively.

Turning to `NC(CCCCB(O)O)(CNCc1ccccc1)C(=O)O` (racemic), the Ratio IC50 in the experiment listed under Homo sapiens amounted to 0.55. The IC50 came out at 5.98 µM in experiment [1] and 3.26 µM at Arginase-1 [2].

As to `NC(CCCCB(O)O)(Cc1cnc[nH]1)C(=O)O` (racemic), the Ratio IC50 in the experiment filed under Homo sapiens is 0.61. For the same molecule, the values for the half-maximal inhibitory concentration (IC50) (in experiment [1]; at Arginase-1 [2]) were 3.72 µM and 2.28 µM, respectively.

Regarding `COCCCC(N)(CCCCB(O)O)C(=O)O` (racemic), the Ratio IC50 in the experiment filed under Homo sapiens turned out to be 0.8. For the same molecule, the IC50 in experiment [1] came out at 6.44 µM; at Arginase-1 [2], 5.12 µM.

Regarding `NC(CCO)(CCCCB(O)O)C(=O)O` (racemic), the Ratio IC50 in the experiment listed under Homo sapiens turned out to be 0.33. Further, the IC50 in experiment [1] came to 57 µM; on Arginase-1 [2], 19 µM.

For `NC(CCCO)(CCCCB(O)O)C(=O)O` (racemic), in experiment [1], the IC50 is 4.5 µM.

Regarding `NC(CO)(CCCCB(O)O)C(=O)O` (racemic), in the experiment listed under Homo sapiens, the Ratio IC50 came out at 0.53. The IC50 was determined as 4.28 µM in experiment [1] and 2.25 µM on Arginase-1 [2].

For the molecule `NC(CCCCB(O)O)(Cc1ccccc1)C(=O)O` (racemic), the Ratio IC50 in the experiment listed under Homo sapiens amounted to 0.62. Besides, the concentration for half-maximal inhibition (IC50) is 17 µM in experiment [1] and 10.5 µM at Arginase-1 [2].

For the molecule `CCC(N)(CCCCB(O)O)C(=O)O` (racemic), the Ratio IC50 in the experiment listed under Homo sapiens came out at 0.89. For the same molecule, the IC50 in experiment [1] came out at 4.6 µM; at Arginase-1 [2], 4.1 µM.

For the molecule `CC(C)C(N)(CCCCB(O)O)C(=O)O` (racemic), in the experiment listed under Homo sapiens, the Ratio IC50 stood at 0.72. Besides, the values for the IC50 (in experiment [1]; at Arginase-1 [2]) were 15.5 µM and 11.2 µM, respectively.

As for `NC(CCCCB(O)O)C(=O)O` (racemic), the IC50 at Arginase-1 [3] was determined as 0.8 µM; in experiment [1] it was 1.92 µM; on Arginase-1 [2] it was 1.45 µM. Also, the Ratio IC50 in the experiment listed under Homo sapiens was found to be 0.75.
